Test results: ChEMBL document CHEMBL1128288, “7-Azetidinylquinolones as antibacterial agents. 3. Synthesis, properties and structure-activity relationships of the stereoisomers containing a 7-(3-amino-2-methyl-1-azetidinyl) moiety” (J Med Chem, 1995)
Values after ≈ are worked out from the molar mass of the structure shown.

Experiments:
Assay type in all cases: functional
[1] = test system: Bacillus cereus; test: In vitro antibacterial activity measured as minimum inhibitory concentration was evaluated on Bacillus cereus ATCC 11778 (Bc).; details: Bacillus cereus, ATCC 11778; read-out: MIC
How it was run: (§1)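 Serial 2-fold agar dilution in Mueller Hinton medium, run side by side with reference quinolones. Inoculum 10^5 cfu/mL; compound range 0.007–16 µg/mL.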

[2] = test system: Staphylococcus epidermidis; test: In vitro antibacterial activity measured as minimum inhibitory concentration was evaluated on Staphylococcus epidermidis ATCC 155-1 (Se).; details: Staphylococcus epidermidis, ATCC 155-1; read-out: MIC; how it was run: as §1
[3] = test system: Pseudomonas aeruginosa; test: In vitro antibacterial activity measured as minimum inhibitory concentration was evaluated on Pseudomonas aeruginosa ATCC 10145 (Pa).; details: Pseudomonas aeruginosa, ATCC 10145; read-out: MIC; how it was run: as §1
[4] = test system: Bacillus subtilis; test: In vitro antibacterial activity measured as minimum inhibitory concentration was evaluated on Bacillus subtilis ATCC 6633(Bs).; details: Bacillus subtilis, ATCC 6633; read-out: MIC; how it was run: as §1
[5] = test system: Escherichia coli; test: In vitro antibacterial activity measured as minimum inhibitory concentration, was evaluated on Escherichia coli ATCC 23559(Ec).; details: Escherichia coli, ATCC 23559; read-out: MIC; how it was run: as §1
[6] = test system: Enterococcus faecalis; test: In vitro antibacterial activity measured as minimum inhibitory concentration was evaluated on Streptococcus faecalis ATCC 10541 (Sf).; details: Enterococcus faecalis, ATCC 10541; read-out: MIC; how it was run: as §1
[7] = test system: Morganella morganii; test: In vitro antibacterial activity measured as minimum inhibitory concentration was evaluated on morganella morganii ATCC 8019 (Mm).; details: Morganella morganii, ATCC 8019; read-out: MIC; how it was run: as §1
[8] = test system: Enterobacter cloacae; test: In vitro antibacterial activity measured as minimum inhibitory concentration, was evaluated on Enterobacter cloacae ATCC 23355 (Ecl).; details: Enterobacter cloacae, ATCC 23355; read-out: MIC
[9] = test system: Proteus vulgaris; test: In vitro antibacterial activity measured as minimum inhibitory concentration was evaluated on proteus vulgaris ATCC 8427 (Pv).; details: Proteus vulgaris, ATCC 8427; read-out: MIC; how it was run: as §1
[10] = test system: Klebsiella pneumoniae; test: In vitro antibacterial activity measured as minimum inhibitory concentration was evaluated on klebsiella pneumoniae ATCC 10031 (Kp).; details: Klebsiella pneumoniae, ATCC 10031; read-out: MIC
How it was run: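 Serial 2-fold agar dilution in Mueller Hinton medium, run side by side with reference quinolones.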

[11] = test system: Staphylococcus aureus; test: In vitro antibacterial activity measured as minimum inhibitory concentration was evaluated on Staphylococcus aureus ATCC 25178 (Sa).; details: Staphylococcus aureus, ATCC 25178; read-out: MIC; how it was run: as §1

Structure (SMILES) | MIC [1] | MIC [2] | MIC [3] | MIC [4] | MIC [5] | MIC [6] | MIC [7] | MIC [8] | MIC [9] | MIC [10] | MIC [11]
CC1C(N)CN1c1c(F)cc2c(=O)c(C(=O)O)cn(-c3ccc(F)cc3F)c2c1Cl (stereo not given) | 0.03 µg/mL (≈ 0.0685 µM) | 0.06 µg/mL (≈ 0.137 µM) | 0.5 µg/mL (≈ 1.14 µM) | 0.03 µg/mL (≈ 0.0685 µM) | 0.03 µg/mL (≈ 0.0685 µM) |  |  |  |  |  | 
CCNCC1(C)CN(c2c(F)cc3c(=O)c(C(=O)O)cn4c3c2OC[C@@H]4C)C1 | 0.5 µg/mL (≈ 1.28 µM) | 0.25 µg/mL (≈ 0.642 µM) | 8 µg/mL (≈ 20.5 µM) | 0.06 µg/mL (≈ 0.154 µM) | 0.25 µg/mL (≈ 0.642 µM) | 2 µg/mL (≈ 5.14 µM) | 1 µg/mL (≈ 2.57 µM) | 0.5 µg/mL (≈ 1.28 µM) | 1 µg/mL (≈ 2.57 µM) | 1 µg/mL (≈ 2.57 µM) | 0.5 µg/mL (≈ 1.28 µM)
CNC1(C)CN(c2c(F)cc3c(=O)c(C(=O)O)cn4c3c2OC[C@@H]4C)C1 | 0.12 µg/mL (≈ 0.332 µM) | 0.12 µg/mL (≈ 0.332 µM) | 1 µg/mL (≈ 2.77 µM) | 0.06 µg/mL (≈ 0.166 µM) | 0.015 µg/mL (≈ 0.0415 µM) | 0.5 µg/mL (≈ 1.38 µM) | 0.06 µg/mL (≈ 0.166 µM) | 0.06 µg/mL (≈ 0.166 µM) | 0.5 µg/mL (≈ 1.38 µM) | 0.015 µg/mL (≈ 0.0415 µM) | 0.12 µg/mL (≈ 0.332 µM)
Cc1c(F)c(N2C[C@H](N)[C@H]2C)nc2c1c(=O)c(C(=O)O)cn2-c1ccc(F)cc1F | 0.06 µg/mL (≈ 0.143 µM) | 0.06 µg/mL (≈ 0.143 µM) | 0.5 µg/mL (≈ 1.2 µM) | 0.015 µg/mL (≈ 0.0359 µM) | 0.06 µg/mL (≈ 0.143 µM) | 0.25 µg/mL (≈ 0.598 µM) | 0.25 µg/mL (≈ 0.598 µM) | 0.12 µg/mL (≈ 0.287 µM) | 1 µg/mL (≈ 2.39 µM) | 0.12 µg/mL (≈ 0.287 µM) | 0.06 µg/mL (≈ 0.143 µM)
C[C@H]1[C@@H](N)CN1c1c(F)cc2c(=O)c(C(=O)O)cn(C3CC3)c2c1F | 0.25 µg/mL (≈ 0.716 µM) | 1 µg/mL (≈ 2.86 µM) | 2 µg/mL (≈ 5.73 µM) | 0.25 µg/mL (≈ 0.716 µM) | 0.25 µg/mL (≈ 0.716 µM) | 2 µg/mL (≈ 5.73 µM) | 0.25 µg/mL (≈ 0.716 µM) | 0.25 µg/mL (≈ 0.716 µM) | 1 µg/mL (≈ 2.86 µM) | 0.25 µg/mL (≈ 0.716 µM) | 0.25 µg/mL (≈ 0.716 µM)
C[C@H]1COc2c(N3CC(C)(N(C)C)C3)c(F)cc3c(=O)c(C(=O)O)cn1c23 | 0.5 µg/mL (≈ 1.33 µM) | 0.12 µg/mL (≈ 0.32 µM) | 4 µg/mL (≈ 10.7 µM) | 0.06 µg/mL (≈ 0.16 µM) | 0.12 µg/mL (≈ 0.32 µM) | 2 µg/mL (≈ 5.33 µM) | 0.25 µg/mL (≈ 0.666 µM) | 0.5 µg/mL (≈ 1.33 µM) | 0.5 µg/mL (≈ 1.33 µM) | 0.12 µg/mL (≈ 0.32 µM) | 0.25 µg/mL (≈ 0.666 µM)
C[C@@H]1[C@@H](N)CN1c1c(F)cc2c(=O)c(C(=O)O)cn(-c3ccc(F)cc3F)c2c1Cl | 1 µg/mL (≈ 2.28 µM) | 0.5 µg/mL (≈ 1.14 µM) | 2 µg/mL (≈ 4.57 µM) | 0.12 µg/mL (≈ 0.274 µM) | 0.25 µg/mL (≈ 0.571 µM) | 2 µg/mL (≈ 4.57 µM) | 0.5 µg/mL (≈ 1.14 µM) | 0.25 µg/mL (≈ 0.571 µM) | 1 µg/mL (≈ 2.28 µM) | 0.5 µg/mL (≈ 1.14 µM) | 0.25 µg/mL (≈ 0.571 µM)
Cc1c(F)c(N2C[C@H](N)[C@H]2C)nc2c1c(=O)c(C(=O)O)cn2C1CC1 | 0.25 µg/mL (≈ 0.722 µM) | 0.12 µg/mL (≈ 0.346 µM) | 0.5 µg/mL (≈ 1.44 µM) | 0.25 µg/mL (≈ 0.722 µM) | 0.12 µg/mL (≈ 0.346 µM) | 0.12 µg/mL (≈ 0.346 µM) | 0.12 µg/mL (≈ 0.346 µM) | 0.12 µg/mL (≈ 0.346 µM) | 0.25 µg/mL (≈ 0.722 µM) | 0.12 µg/mL (≈ 0.346 µM) | 0.12 µg/mL (≈ 0.346 µM)
C[C@H]1COc2c(N3CC(N(C)C)C3)c(F)cc3c(=O)c(C(=O)O)cn1c23 | 0.06 µg/mL (≈ 0.166 µM) | 0.12 µg/mL (≈ 0.332 µM) | 4 µg/mL (≈ 11.1 µM) | 0.015 µg/mL (≈ 0.0415 µM) | 0.06 µg/mL (≈ 0.166 µM) | 2 µg/mL (≈ 5.53 µM) | 0.12 µg/mL (≈ 0.332 µM) | 0.06 µg/mL (≈ 0.166 µM) | 0.25 µg/mL (≈ 0.692 µM) | 0.015 µg/mL (≈ 0.0415 µM) | 0.12 µg/mL (≈ 0.332 µM)
C[C@H]1COc2c(N3CC(N)C3)c(F)cc3c(=O)c(C(=O)O)cn1c23 | 0.12 µg/mL (≈ 0.36 µM) | 0.06 µg/mL (≈ 0.18 µM) | 0.25 µg/mL (≈ 0.75 µM) | 0.06 µg/mL (≈ 0.18 µM) | 0.015 µg/mL (≈ 0.045 µM) | 0.12 µg/mL (≈ 0.36 µM) | 0.06 µg/mL (≈ 0.18 µM) | 0.015 µg/mL (≈ 0.045 µM) | 0.25 µg/mL (≈ 0.75 µM) | 0.015 µg/mL (≈ 0.045 µM) | 0.12 µg/mL (≈ 0.36 µM)
C[C@@H]1[C@@H](N)CN1c1c(F)c(N)c2c(=O)c(C(=O)O)cn(-c3ccc(F)cc3F)c2c1F | 0.12 µg/mL (≈ 0.275 µM) | 0.12 µg/mL (≈ 0.275 µM) | 0.5 µg/mL (≈ 1.15 µM) | 0.03 µg/mL (≈ 0.0687 µM) | 0.03 µg/mL (≈ 0.0687 µM) | 0.12 µg/mL (≈ 0.275 µM) | 0.12 µg/mL (≈ 0.275 µM) | 0.12 µg/mL (≈ 0.275 µM) | 0.5 µg/mL (≈ 1.15 µM) | 0.25 µg/mL (≈ 0.573 µM) | 0.06 µg/mL (≈ 0.137 µM)
